PvdQ acylase = P. aeruginosa PvdQ acylase inhibition | purified PvdQ acylase, fluorescence plate reader | inhibition, % at 10 µM | actives 0.063% (n = 340,000); in the data active means inhibition above about 30%, passing the limit was not always enough;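 further: 0% = vehicle neutral wells and 100% = reference inhibitor wells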
S100A4 MyoIIA = blocks human S100A4 binding to myosin IIA peptide. actives 0.14% (n = 360,000). AID 652163. S100A4/TAMRA-MyoIIA peptide fluorescence polarization. inhibition, % at 10.7 µM;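 active means mean inhibition of at least 70% across replicates, with every replicate also reaching that level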
Target sequence (P26447 whole entry, looked up): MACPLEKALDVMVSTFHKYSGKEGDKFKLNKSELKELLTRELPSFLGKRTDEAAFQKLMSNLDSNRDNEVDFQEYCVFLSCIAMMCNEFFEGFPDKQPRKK
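Compound dosing: one dose per compound; test system: human S100A4 monomer with TAMRA-labelled myosin IIA peptide; probe or stimulus: TAMRA-labelled myosin IIA heavy-chain peptide probe, 5 nM; medium: HEPES buffer with Ca2+, pH 7.2; schedule: 5 min incubation before reading; benchmarks: neutral control DMSO, positive control TFP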
dFosB activator = enhances mouse delta FosB homodimer DNA binding. activation, % at 25 µM. purified delta FosB, TAMRA-CDK5 oligo fluorescence polarization; percent of positive-control signal above neutral wells. actives 0.99% (n = 340,000);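 active means mean activation above about 17%, with every replicate also reaching it, limit read from the data, passing the limit was not always enough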
Target sequence (P13346 whole entry, looked up): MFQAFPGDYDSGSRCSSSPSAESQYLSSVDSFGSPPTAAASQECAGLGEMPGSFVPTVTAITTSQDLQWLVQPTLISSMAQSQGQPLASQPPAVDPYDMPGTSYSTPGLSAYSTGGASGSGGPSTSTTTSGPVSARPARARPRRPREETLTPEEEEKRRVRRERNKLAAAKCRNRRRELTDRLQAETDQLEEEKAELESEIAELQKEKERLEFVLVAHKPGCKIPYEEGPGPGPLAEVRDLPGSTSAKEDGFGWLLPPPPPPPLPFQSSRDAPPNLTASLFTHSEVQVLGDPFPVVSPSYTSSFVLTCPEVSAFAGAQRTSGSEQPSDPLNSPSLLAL
RAD54 branch = RAD54 (human) branch migration inhibition. Q92698. RAD54 Holliday junction branch migration, FAM/BHQ fluorescence. inhibition, % at 10.4 µM. actives 0.14% (n = 360,000);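 active means mean normalized replicate activity at least 40 and at least half of replicates scoring 40 or more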;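 further: 0% = median of neutral control wells and 100% = median of positive control wells; inhibitors cause a drop in the FAM fluorescence signal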
SR-BI DiI inh = inhibitors of mouse SR-BI mediated HDL lipid uptake; Q61009; ldlA[mSR-BI] CHO cells, DiI-HDL uptake fluorescence, 3 h; AID 488896; inhibition, % at 12.5 µM; actives 0.96% (n = 320,000);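 active means mean replicate inhibition of at least 70% and a set share of replicates each scoring 70 or more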;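 further: 0% = median of neutral control wells and 100% = median of positive control wells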
SR-BI uptake up = SR-BI HDL lipid transfer activation; activation, % at 12.5 µM; AID 504775; CHO ldlA[mSR-BI] cells, DiI-HDL uptake fluorescence, 3 h; 100 = double the neutral-control signal; actives 0.096% (n = 320,000);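 active means mean replicate activation of at least 60% and every replicate at or above 60%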;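 further: 0% = median plate neutral-control signal and 100% = twice that signal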
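material = CHO ldlA[mSR-BI] cells | medium = Ham's F12 with 0.5% BSA, HEPES 25 mM, pH 7.4 | reagent = fluorescent DiI-HDL, 10 µg/mL final | compound dosing = single-point compound dose | incubation = 3 h, 37 °C | measured by = bottom-read fluorescence, 550/595 nm | measure = HDL uptake via cellular fluorescence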
* = called active by the depositor; . = no result shown. Only some compounds are listed: those with a hit (about 1.6% of all), similar ones and a draw of the others.

SMILES | PvdQ acylase | S100A4 MyoIIA | dFosB activator | RAD54 branch | SR-BI DiI inh | SR-BI uptake up
C=CCNC(=S)N/N=C/c1ccc(-c2ccc(Br)cc2)o1 | 3 | . | -5 | . | 82* | -82
O=CC1=C(N2CCOCC2)/C(=C/c2ccc(Cl)cc2)CC1 | -6 | -11 | -7 | . | 22 | -22
COC(=O)COc1c(/C=C\c2nc(O)c([N+](=O)[O-])c(=O)[nH]2)cccc1OC | 9 | -1 | -4 | -9 | 75* | -75
C[C@@H]1CN([C@H](C)CO)C(=O)c2cc(NS(=O)(=O)c3cn(C)cn3)ccc2O[C@H]1CN(C)Cc1ccc(Cl)c(Cl)c1 | . | 2 | . | 0 | . | .
CCN(CC)CCOc1ccc2c(c1)C(=NO)c1cc(OCCN(CC)CC)ccc1-2 | -16 | . | 56* | 125* | -23 | 23
COc1ccc(-c2nn(-c3ccccc3)cc2/C=N/NC(=O)c2cccc(S(=O)(=O)Nc3ccccc3Cl)c2)cc1 | -3 | -4 | -15 | . | 80* | -80
Cc1cc(/C=N/NC(=O)c2cccc([N+](=O)[O-])c2)c(C)n1-c1ccccc1 | -5 | 4 | -1 | . | 80* | -80
Cc1ccc(OCC(=O)NNC(=O)c2ccc(NC(=O)C3CC3)cc2)c(C)c1 | -8 | -4 | 34* | 0 | 31 | .
Cn1nc(C(F)(F)F)c2cc(C(=O)Nc3ccc(Cl)cc3)sc21 | -16 | . | 5 | 5 | 83* | -83
CCCN1CCc2c(sc(NC(=O)c3ccc(S(=O)(=O)N(C)c4ccccc4)cc3)c2C(N)=O)C1 | -12 | 4 | 42* | -1 | 10 | -10
Oc1ccc2ccccc2c1N=Nc1ccc(F)cc1 | -4 | -30 | 104* | . | 3 | -3
CN1CCN(c2ccc(S(=O)(=O)N3CCCCC3)cc2NC(=O)/C=C/c2ccc(Cl)c([N+](=O)[O-])c2)CC1 | 11 | -3 | 52* | -2 | -14 | 14
CC(C)n1cnc2c(Nc3cccc(Cl)c3)nc(NCCCO)nc21 | -10 | -1 | -4 | 1 | -19 | 19
O=C(CCC(=O)Nc1ccc(F)cc1)N/N=C/c1ccc(Br)cc1 | -16 | -6 | 7 | 1 | -11 | 11
CC1=CC(=O)C=C(C)C1=NOS(=O)(=O)c1ccccc1 | -12 | . | -1 | -2 | 112* | -112
CCC(=O)N1C[C@H](O)COC[C@@H]2O[C@@H](CC(=O)NCC3CCCCC3)CC[C@H]21 | . | 2 | . | 3 | . | .
O=C1N[C@@H](Cc2ccccc2)COCc2cn(nn2)CC[C@H]1Cc1ccccc1 | . | 9 | . | . | . | .
COc1ccc(N2CN=C3SCC(=O)N3C2)cc1 | -14 | . | -16 | 0 | -10 | 10
COc1ccc(C(=O)NC(=S)NNC(=O)c2ccccc2O)cc1 | 12 | 0 | -1 | -9 | 89* | -89
Cc1cc(S(=O)(=O)NC[C@H]2O[C@@H](n3cnc4c(N)ncnc43)[C@H](O)[C@@H]2O)c(C)s1 | 8 | 1 | -4 | -6 | -1 | 1
O=C(NNC(=O)c1ccccc1O)c1ccc(NS(=O)(=O)c2ccc(F)c(F)c2)cc1 | -10 | 4 | -6 | . | 85* | -85
O=C(C[C@H]1CC[C@@H]2[C@H](COC[C@H](O)CN2C(=O)c2ccccc2)O1)Nc1ccccc1 | . | -9 | . | 0 | . | .
COC(=O)[C@@H]1[C@@H](CO)[C@@H]2Cn3c(cccc3=O)[C@@H]2N1CC1CCOCC1 | . | 88* | . | -7 | . | .
Cc1ccc(S(=O)(=O)N[C@H]2CC[C@@H](CC(=O)NCc3ccccc3F)O[C@@H]2CO)cc1 | . | 10 | . | -12 | . | .
COc1ccc(NC(=O)C2CC(=O)n3c(nc4ccccc43)N2)cc1 (centres undefined) | -3 | 5 | 34* | 5 | -9 | 9
CCOC(=O)c1ccc(S(=O)(=O)N2CCC(C(=O)OCC)CC2)cc1 | -5 | 0 | 5 | 2 | -11 | 11

Compound activity: PubChem, Broad Institute
